Assays:
Assay type in all cases: cell-based
[1] = target: E3 ubiquitin-protein ligase Mdm2/Histone deacetylase 2 (Homo sapiens) (UniProt Q00987+Q92769); test: PROTAC activity at MDM2/HDAC2 in human HCT-116 cells assessed as decrease in HDAC2 abundance by measuring remaining activity at 10 uM measured after 24 hrs by Western blot analysis (reference value: 100%)
In short: (§1)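 HCT116 cells seeded in six-well plates for 24 h, then exposed 24 h to compound (0.01–10 μM) or DMSO in fresh medium. Lysis in Tris-HCl/NaCl/NP-40/Triton X-100 with protease inhibitor. Bradford-normalised 30 μg protein per lane. Quantitative Western blot used specific HDAC1, HDAC2, HDAC3, LSD1 or Sin3a antibodies with IRDye secondaries. Abundance compared with DMSO, n = 2 replicates.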

[2] = target: E3 ubiquitin-protein ligase Mdm2/Histone deacetylase 1 (Homo sapiens) (UniProt Q00987+Q13547); test: PROTAC activity at MDM2/HDAC1 in human HCT-116 cells assessed as decrease in HDAC1 abundance by measuring remaining activity at 0.025 uM measured after 24 hrs by Western blot analysis (reference value: 100%); in short: as §1
[3] = target: Lysine-specific histone demethylase 1A (Homo sapiens) (UniProt O60341); test: Induction of LSD1 degradation in human HCT-116 cells assessed as reduction in LSD1 abundance by measuring remaining activity at 0.1 uM measured after 24 hrs by Western blot analysis (reference value: 100%); in short: as §1

Sequence of E3 ubiquitin-protein ligase Mdm2/Histone deacetylase 1 (Homo sapiens) (Q00987 whole entry, looked up): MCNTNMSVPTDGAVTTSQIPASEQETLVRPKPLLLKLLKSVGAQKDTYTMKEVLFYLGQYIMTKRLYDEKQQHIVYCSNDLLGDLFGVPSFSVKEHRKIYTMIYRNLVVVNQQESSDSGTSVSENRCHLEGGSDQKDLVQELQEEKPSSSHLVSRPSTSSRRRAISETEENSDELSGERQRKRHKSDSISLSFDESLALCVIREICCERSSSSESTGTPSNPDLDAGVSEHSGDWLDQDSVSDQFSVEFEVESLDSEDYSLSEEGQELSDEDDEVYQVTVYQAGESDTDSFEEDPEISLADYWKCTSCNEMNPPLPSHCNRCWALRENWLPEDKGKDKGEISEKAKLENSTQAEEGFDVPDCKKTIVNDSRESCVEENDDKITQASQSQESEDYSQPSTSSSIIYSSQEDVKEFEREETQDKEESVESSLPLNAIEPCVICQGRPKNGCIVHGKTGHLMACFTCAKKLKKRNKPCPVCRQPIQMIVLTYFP
Sequence of E3 ubiquitin-protein ligase Mdm2/Histone deacetylase 1 (Homo sapiens) (Q13547 whole entry, looked up): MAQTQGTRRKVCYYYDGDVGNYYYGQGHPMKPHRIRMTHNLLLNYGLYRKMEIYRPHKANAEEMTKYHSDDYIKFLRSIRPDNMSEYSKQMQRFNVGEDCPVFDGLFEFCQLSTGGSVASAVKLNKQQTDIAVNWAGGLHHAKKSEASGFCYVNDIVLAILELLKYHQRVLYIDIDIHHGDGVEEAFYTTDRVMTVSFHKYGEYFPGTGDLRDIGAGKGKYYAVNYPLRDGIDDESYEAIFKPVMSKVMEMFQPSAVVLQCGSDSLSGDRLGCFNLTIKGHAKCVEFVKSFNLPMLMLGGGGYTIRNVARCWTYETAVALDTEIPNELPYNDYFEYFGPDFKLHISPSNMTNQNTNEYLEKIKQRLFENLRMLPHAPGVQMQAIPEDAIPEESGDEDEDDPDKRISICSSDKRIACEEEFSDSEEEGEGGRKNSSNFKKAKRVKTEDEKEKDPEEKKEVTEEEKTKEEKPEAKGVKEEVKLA
Sequence of E3 ubiquitin-protein ligase Mdm2/Histone deacetylase 2 (Homo sapiens) (Q00987 whole entry, looked up): as the sequence (Q00987 whole entry, looked up) above
Sequence of E3 ubiquitin-protein ligase Mdm2/Histone deacetylase 2 (Homo sapiens) (Q92769 whole entry, looked up): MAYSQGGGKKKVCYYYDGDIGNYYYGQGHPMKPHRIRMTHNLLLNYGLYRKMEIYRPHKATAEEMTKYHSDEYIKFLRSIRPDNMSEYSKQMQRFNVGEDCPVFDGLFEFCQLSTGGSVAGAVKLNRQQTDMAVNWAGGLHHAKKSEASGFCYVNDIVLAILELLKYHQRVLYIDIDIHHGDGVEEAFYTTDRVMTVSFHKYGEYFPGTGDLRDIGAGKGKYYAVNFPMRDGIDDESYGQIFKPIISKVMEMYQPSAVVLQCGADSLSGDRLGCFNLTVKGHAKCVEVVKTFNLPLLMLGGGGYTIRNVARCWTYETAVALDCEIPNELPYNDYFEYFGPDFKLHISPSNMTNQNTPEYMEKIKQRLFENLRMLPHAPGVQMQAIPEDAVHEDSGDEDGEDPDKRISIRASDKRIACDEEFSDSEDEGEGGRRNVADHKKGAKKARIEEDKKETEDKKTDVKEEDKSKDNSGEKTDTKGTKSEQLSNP

Activity [1]: 54% | Activity [2]: 94% | Activity [3]: 104%
SMILES: COc1cc(C(=O)NCCOCCOCCOCCOCCC(=O)Nc2ccc(C(=O)Nc3ccccc3N)cc2)ccc1NC(=O)[C@@H]1N[C@@H](CC(C)(C)C)[C@](C#N)(c2ccc(Cl)cc2F)[C@H]1c1cccc(Cl)c1F
